Test results: the array DNA melting data of Ke et al. (doi:10.1101/2024.01.08.574731)

Assays:
[1] = melting temperature; fluorescence melt of hairpins on a sequencing array, two-state fit, raised by 9.35 °C to match UV melts; conditions: sodium 0.088 M
In short: (§1)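 Cy3 fluorescence of library hairpins on a sequenced MiSeq flow cell, with annealed Cy3 and quencher oligos, was imaged in 50 mM Na-HEPES pH 8.0, 25 mM NaCl in 2.5 °C steps up to 60 °C. Signals were normalised to pre-quench Cy3 and to control variants. Melting temperature and folding enthalpy came from bootstrapped two-state fits, inverse-variance combined over four replicates. Fitted temperatures were raised by 9.35 °C to match UV melts.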

[2] = folding enthalpy; higher = less favourable; fluorescence melt of hairpins on a sequencing array, two-state fit; conditions: sodium 0.088 M
In short: as §1

## GATCGCCCCAGCGATC ((((((....))))))
[1]
  Tm: 68.5 °C
[2]
  folding enthalpy: -33.5 kcal/mol

## GATCGCCCGAGCGATC ((((((....))))))
[1]
  Tm: 67.5 °C
[2]
  folding enthalpy: -37.4 kcal/mol

## GATCGCCGAAAGGCTATC (((.(((....))).)))
[1]
  Tm: 42.1 °C
[2]
  folding enthalpy: -20.4 kcal/mol

## GATCGCCGAGCGATC ((((((...))))))
[1]
  Tm: 67.3 °C
[2]
  folding enthalpy: -32.5 kcal/mol

## GATCGCCGGAGCGATC ((((((....))))))
[1]
  Tm: 68.9 °C
[2]
  folding enthalpy: -31.6 kcal/mol

## GATCGCCGGCGCGATC ((((((....))))))
[1]
  Tm: 61.1 °C
[2]
  folding enthalpy: -34.1 kcal/mol

## GATCGCCGGGCGATC ((((((...))))))
[1]
  Tm: 67.8 °C
[2]
  folding enthalpy: -31.1 kcal/mol

## GATCGCCGTAGCGATC ((((((....))))))
[1]
  Tm: 69.2 °C
[2]
  folding enthalpy: -45 kcal/mol

## GATCGCCTATGCGATC ((((((....))))))
[1]
  Tm: 68.1 °C
[2]
  folding enthalpy: -31.6 kcal/mol

## GATCGCCTCTGCGATC ((((((....))))))
[1]
  Tm: 66.5 °C
[2]
  folding enthalpy: -37 kcal/mol

## GATCGCCTGTGCGATC ((((((....))))))
[1]
  Tm: 66.8 °C
[2]
  folding enthalpy: -36.7 kcal/mol

## GATCGCGAAAGCGCATC ((((((....))).)))
[1]
  Tm: 51.4 °C
[2]
  folding enthalpy: -15.3 kcal/mol

## GATCGCGAAAGCGGAATC ((((((....)))..)))
[1]
  Tm: 34.8 °C
[2]
  folding enthalpy: -10.9 kcal/mol

## GATCGCGAGGGCGATC ((((((....))))))
[1]
  Tm: 68 °C
[2]
  folding enthalpy: -38 kcal/mol

## GATCGCTCACGCGATC ((((((....))))))
[1]
  Tm: 67.8 °C
[2]
  folding enthalpy: -41.2 kcal/mol

## GATCGCTCCCGCGATC ((((((....))))))
[1]
  Tm: 67.8 °C
[2]
  folding enthalpy: -34.3 kcal/mol

## GATCGCTCCGGCGATC ((((((....))))))
[1]
  Tm: 68.4 °C
[2]
  folding enthalpy: -39.2 kcal/mol

## GATCGCTCTGCGATC ((((((...))))))
[1]
  Tm: 68.5 °C
[2]
  folding enthalpy: -41.8 kcal/mol

## GATCGCTGACGCGATC ((((((....))))))
[1]
  Tm: 66.7 °C
[2]
  folding enthalpy: -36.5 kcal/mol

## GATCGCTGCGGCGATC ((((((....))))))
[1]
  Tm: 68.9 °C
[2]
  folding enthalpy: -38.9 kcal/mol

## GATCGCTGGTGCGATC ((((((....))))))
[1]
  Tm: 68.6 °C
[2]
  folding enthalpy: -34.2 kcal/mol

## GATCGCTTCTGCGATC ((((((....))))))
[1]
  Tm: 68.3 °C
[2]
  folding enthalpy: -42.3 kcal/mol

## GATCGCTTTCGCGATC ((((((....))))))
[1]
  Tm: 67.4 °C
[2]
  folding enthalpy: -38.4 kcal/mol

## GATCGGAAACCCGATC ((((((....))))))
[1]
  Tm: 53.9 °C
[2]
  folding enthalpy: -34.6 kcal/mol

## GATCGGAACCCGATC ((((((...))))))
[1]
  Tm: 54 °C
[2]
  folding enthalpy: -44 kcal/mol

## GATCGGAACGCCGATC ((((((....))))))
[1]
  Tm: 54.7 °C
[2]
  folding enthalpy: -41.2 kcal/mol

## GATCGGACAACCGATC ((((((....))))))
[1]
  Tm: 53.5 °C
[2]
  folding enthalpy: -34.7 kcal/mol

## GATCGGACGCCGATC ((((((...))))))
[1]
  Tm: 53.6 °C
[2]
  folding enthalpy: -37.4 kcal/mol

## GATCGGAGCACCGATC ((((((....))))))
[1]
  Tm: 57.4 °C
[2]
  folding enthalpy: -34.3 kcal/mol

## GATCGGAGGCCCGATC ((((((....))))))
[1]
  Tm: 56.4 °C
[2]
  folding enthalpy: -34.1 kcal/mol

## GATCGGAGTGCCGATC ((((((....))))))
[1]
  Tm: 57 °C
[2]
  folding enthalpy: -30.2 kcal/mol

## GATCGGAGTTCCGATC ((((((....))))))
[1]
  Tm: 56.7 °C
[2]
  folding enthalpy: -37.8 kcal/mol

## GATCGGATACCCGATC ((((((....))))))
[1]
  Tm: 56.6 °C
[2]
  folding enthalpy: -40.3 kcal/mol

## GATCGGATAGCCGATC ((((((....))))))
[1]
  Tm: 55.4 °C
[2]
  folding enthalpy: -29.6 kcal/mol

## GATCGGATGCCCGATC ((((((....))))))
[1]
  Tm: 55.5 °C
[2]
  folding enthalpy: -27 kcal/mol

## GATCGGATTACCGATC ((((((....))))))
[1]
  Tm: 58.2 °C
[2]
  folding enthalpy: -38.7 kcal/mol

## GATCGGCAACCGATC ((((((...))))))
[1]
  Tm: 54.6 °C
[2]
  folding enthalpy: -36.7 kcal/mol

## GATCGGCCGCCGATC ((((((...))))))
[1]
  Tm: 55.7 °C
[2]
  folding enthalpy: -36.6 kcal/mol

## GATCGGCGAAAGCCCATC (((.(((....))).)))
[1]
  Tm: 36.4 °C
[2]
  folding enthalpy: -11.2 kcal/mol

## GATCGGCGAACCGATC ((((((....))))))
[1]
  Tm: 56.2 °C
[2]
  folding enthalpy: -38.2 kcal/mol

## GATCGGCTGCCCGATC ((((((....))))))
[1]
  Tm: 56.2 °C
[2]
  folding enthalpy: -31.2 kcal/mol

## GATCGGCTGGCCGATC ((((((....))))))
[1]
  Tm: 68.3 °C
[2]
  folding enthalpy: -38.2 kcal/mol

## GATCGGGACCCCGATC ((((((....))))))
[1]
  Tm: 62.4 °C
[2]
  folding enthalpy: -39.4 kcal/mol

## GATCGGGCCTCCGATC ((((((....))))))
[1]
  Tm: 59.7 °C
[2]
  folding enthalpy: -36.6 kcal/mol

## GATCGGGCTACCGATC ((((((....))))))
[1]
  Tm: 67.7 °C
[2]
  folding enthalpy: -36.7 kcal/mol

## GATCGGGGAAACCCGGTC ((.((((....)))).))
[1]
  Tm: 53.8 °C
[2]
  folding enthalpy: -26.8 kcal/mol

## GATCGGGGAACCGATC ((((((....))))))
[1]
  Tm: 65.3 °C
[2]
  folding enthalpy: -34.1 kcal/mol

## GATCGGGGTACCGATC ((((((....))))))
[1]
  Tm: 65.7 °C
[2]
  folding enthalpy: -34.5 kcal/mol

## GATCGGGTCACCGATC ((((((....))))))
[1]
  Tm: 67.4 °C
[2]
  folding enthalpy: -36.4 kcal/mol

## GATCGGGTCCCGATC ((((((...))))))
[1]
  Tm: 56.7 °C
[2]
  folding enthalpy: -46.5 kcal/mol

## GATCGGGTCGCCGATC ((((((....))))))
[1]
  Tm: 65.3 °C
[2]
  folding enthalpy: -7.84 kcal/mol

## GATCGGGTGACCGATC ((((((....))))))
[1]
  Tm: 67 °C
[2]
  folding enthalpy: -36.4 kcal/mol

## GATCGGGTGCCGATC ((((((...))))))
[1]
  Tm: 55.2 °C
[2]
  folding enthalpy: -49.1 kcal/mol

## GATCGGGTTGCCGATC ((((((....))))))
[1]
  Tm: 57.7 °C
[2]
  folding enthalpy: -31.1 kcal/mol

## GATCGGTAATCCGATC ((((((....))))))
[1]
  Tm: 57.3 °C
[2]
  folding enthalpy: -40.8 kcal/mol

## GATCGGTAGCCCGATC ((((((....))))))
[1]
  Tm: 56.3 °C
[2]
  folding enthalpy: -30.1 kcal/mol

## GATCGGTCACCGATC ((((((...))))))
[1]
  Tm: 55.8 °C
[2]
  folding enthalpy: -36.2 kcal/mol

## GATCGGTCTTCCGATC ((((((....))))))
[1]
  Tm: 58.9 °C
[2]
  folding enthalpy: -37.2 kcal/mol

## GATCGGTGAACCGATC ((((((....))))))
[1]
  Tm: 61 °C
[2]
  folding enthalpy: -43.4 kcal/mol

## GATCGGTGATCCGATC ((((((....))))))
[1]
  Tm: 56.8 °C
[2]
  folding enthalpy: -41.2 kcal/mol

## GATCGGTGTCCCGATC ((((((....))))))
[1]
  Tm: 58.4 °C
[2]
  folding enthalpy: -38.3 kcal/mol

## GATCGGTTACCCGATC ((((((....))))))
[1]
  Tm: 57.3 °C
[2]
  folding enthalpy: -41.4 kcal/mol

## GATCGGTTAGCCGATC ((((((....))))))
[1]
  Tm: 58.6 °C
[2]
  folding enthalpy: -46.4 kcal/mol

## GATCGGTTTGCCGATC ((((((....))))))
[1]
  Tm: 61.6 °C
[2]
  folding enthalpy: -47.9 kcal/mol

## GATCGTAAACACGATC ((((((....))))))
[1]
  Tm: 52 °C
[2]
  folding enthalpy: -36.9 kcal/mol

## GATCGTAACACGATC ((((((...))))))
[1]
  Tm: 57.5 °C
[2]
  folding enthalpy: -37.4 kcal/mol

## GATCGTAACGACGATC ((((((....))))))
[1]
  Tm: 54.9 °C
[2]
  folding enthalpy: -34.8 kcal/mol

## GATCGTAACTACGATC ((((((....))))))
[1]
  Tm: 56 °C
[2]
  folding enthalpy: -41.6 kcal/mol

## GATCGTACAAACGATC ((((((....))))))
[1]
  Tm: 52.6 °C
[2]
  folding enthalpy: -40.2 kcal/mol

## GATCGTACTAACGATC ((((((....))))))
[1]
  Tm: 54.8 °C
[2]
  folding enthalpy: -39.1 kcal/mol

## GATCGTAGACACGATC ((((((....))))))
[1]
  Tm: 54.2 °C
[2]
  folding enthalpy: -39.8 kcal/mol

## GATCGTAGATACGATC ((((((....))))))
[1]
  Tm: 55.1 °C
[2]
  folding enthalpy: -32.3 kcal/mol
